# Data reported in ChEMBL document CHEMBL1124813, “Synthesis and antiinflammatory activity of novel 12 beta-substituted analogues of betamethasone” (1990).
# Several values for one entry are separate records, joined by “and”; a condition that tells them apart may be missing. Identical values can stand only once.
# How the values were obtained:
# Type in all cases: functional
# Mus musculus [1] = assay: Systemic Antiinflammatory activity was measured in the TPA induced mouse ear edema assay at 300 ugm/mouse.
# Method in brief: (§1)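 Systemic absorption was assessed by the contralateral ear assay. Ear edema was induced with TPA (8.8 nmol/mouse) and scored on the ear opposite the one receiving the topical corticoid.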
# Mus musculus [2] = assay: Topical Antiinflammatory activity was measured in the TPA induced mouse ear edema assay at 300 ugm/mouse.
# Method in brief: (§2)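 Mouse ear edema induced by topical TPA at 8.8 nmol/mouse, with the test steroid applied topically to the ear.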
# Mus musculus [3] = assay: Topical Antiinflammatory activity was measured in the TPA induced mouse ear edema assay at 50 ug/mouse.; method in brief: as §2
# Mus musculus [4] = organism: Mus musculus; assay: Atrophogenicity potency was observed in mouse at given dose at 300 ugm/mouse.
# Mus musculus [5] = organism: Mus musculus; assay: Percentage systemic effect to assess the degree of absorption was measured at 50 ug/mouse
# Method in brief: (§3)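 Systemic effect was measured after repeated topical high-dose applications to the mouse ear. Thymic involution was read as loss of thymus weight (n = 6). Adrenal suppression was read as inhibition of the stress-induced rise in plasma cortisol (n = 6).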
# Mus musculus [6] = assay: Systemic Antiinflammatory activity was measured in the TPA induced mouse ear edema assay at 50 ug/mouse; method in brief: as §1
# Mus musculus [7] = assay: Systemic Antiinflammatory activity was measured in the TPA induced mouse ear edema assay at 200 ug/mouse.; method in brief: as §1
# Mus musculus [8] = organism: Mus musculus; assay: Percentage systemic effect to assess the degree of absorption was measured at 200 ug/mouse.; method in brief: as §3
# Mus musculus [9] = assay: Topical Antiinflammatory activity was measured in the TPA induced mouse ear edema assay at 100 ug/mouse.; method in brief: as §2
# Mus musculus [10] = organism: Mus musculus; assay: Skin thickness of mouse was measured at 300 ugm/mouse.
# Mus musculus [11] = assay: Topical Antiinflammatory activity was measured in the TPA induced mouse ear edema assay at 200 ug/mouse.; method in brief: as §2
# Mus musculus [12] = organism: Mus musculus; assay: Percentage systemic effect to assess the degree of absorption was measured at 100 ug/mouse.; method in brief: as §3
# Mus musculus [13] = assay: Systemic Antiinflammatory activity was measured in the TPA induced mouse ear edema assay at 100 ug/mouse.; method in brief: as §1
# Mus musculus [14] = assay: ED100 of was measured in the TPA induced mouse ear edema assay.; method in brief: as §2
# Mus musculus [15] = organism: Mus musculus; assay: Percentage systemic effect to assess the degree of absorption was measured at 10 ug/mouse.; method in brief: as §3
# Mus musculus [16] = assay: Systemic Antiinflammatory activity was measured in the TPA induced mouse ear edema assay at 40 ugm/mouse.; method in brief: as §1
# Mus musculus [17] = assay: Systemic Antiinflammatory activity was measured in the TPA induced mouse ear edema assay at 10 ug/mouse.; method in brief: as §1
# Mus musculus [18] = organism: Mus musculus; assay: Skin thickness of mouse was measured at 200 ug/mouse
# Mus musculus [19] = assay: Topical Antiinflammatory activity was measured in the TPA induced mouse ear edema assay at 10 ug/mouse.; method in brief: as §2
# Mus musculus [20] = assay: Topical Antiinflammatory activity was measured in the TPA induced mouse ear edema assay at 40 ugm/mouse.; method in brief: as §2
# Mus musculus [21] = organism: Mus musculus; assay: Percentage systemic effect to assess the degree of absorption was measured 40 ugm/mouse.; method in brief: as §3
# Mus musculus [22] = organism: Mus musculus; assay: Atrophogenicity potency was observed in mouse at 200 ug/mouse.
# Mus musculus [23] = organism: Mus musculus; assay: Percentage systemic effect to assess the degree of absorption was measured at 50 ug/mouse.; method in brief: as §3
# Mus musculus [24] = assay: Systemic Antiinflammatory activity was measured in the TPA induced mouse ear edema assay at 50 ug/mouse.; method in brief: as §1
# Mus musculus [25] = organism: Mus musculus; assay: Percentage systemic effect to assess the degree of absorption was measured at 300 ugm/mouse.; method in brief: as §3
# Mus musculus [26] = organism: Mus musculus; assay: Percentage systemic effect to assess the degree of absorption was measured at 40 ugm/mouse.; method in brief: as §3
# Mus musculus [27] = organism: Mus musculus; assay: Skin thickness of mouse was measured at 75 ug/mouse
# Mus musculus [28] = organism: Mus musculus; assay: Percentage systemic effect to assess the degree of absorption was measured 75 ug/mouse; method in brief: as §3
# Mus musculus [29] = assay: Topical Antiinflammatory activity was measured in the TPA induced mouse ear edema assay at 25 ug/mouse.; method in brief: as §2
# Mus musculus [30] = assay: Systemic Antiinflammatory activity was measured in the TPA induced mouse ear edema assay at 75 ug/mouse; method in brief: as §1
# Mus musculus [31] = organism: Mus musculus; assay: Percentage systemic effect to assess the degree of absorption was measured 25 ug/mouse; method in brief: as §3
# Mus musculus [32] = assay: Systemic Antiinflammatory activity was measured in the TPA induced mouse ear edema assay at 25 ug/mouse; method in brief: as §1
# Mus musculus [33] = assay: Topical Antiinflammatory activity was measured in the TPA induced mouse ear edema assay at 2.5 ug/mouse.; method in brief: as §2
# Mus musculus [34] = assay: Topical Antiinflammatory activity was measured in the TPA induced mouse ear edema assay at 75 ug/mouse.; method in brief: as §2
# Mus musculus [35] = organism: Mus musculus; assay: Atrophogenicity potency was observed in mouse at 75 ug/mouse.
# Mus musculus [36] = assay: Systemic Antiinflammatory activity was measured in the TPA induced mouse ear edema assay at 2.5 ug/mouse; method in brief: as §1
# Mus musculus [37] = organism: Mus musculus; assay: Skin thickness of mouse was measured at 75 ug/mouse.
# Mus musculus [38] = organism: Mus musculus; assay: Percentage systemic effect to assess the degree of absorption was measured at 75 ug/mouse; method in brief: as §3
# Mus musculus [39] = organism: Mus musculus; assay: Percentage systemic effect to assess the degree of absorption was measured at 2.5 ug/mouse; method in brief: as §3
compound,measurement,setting,value
CCCC(=O)O[C@@H]1[C@H](O)[C@@]2(Br)C(CCC3=CC(=O)C=C[C@@]32C)[C@@H]2C[C@H](C)[C@](OC(=O)CC)(C(=O)COC(=O)CC)[C@@]12C (stereo partly drawn),Potency,Mus musculus [1],0%
same,Potency,Mus musculus [2],68%
CCC(=O)OCC(=O)[C@@]1(OC(=O)CC)[C@@H](C)C[C@H]2C3CCC4=CC(=O)C=C[C@]4(C)[C@@]3(Cl)[C@@H](O)[C@@H](OC(=O)CC)[C@@]21C (stereo partly drawn),Potency,Mus musculus [1],0%
same,Potency,Mus musculus [3],47%
same,Potency,Mus musculus [4],0.1%
same,Systemic effect,Mus musculus [5],4% and 5%
same,Potency,Mus musculus [6],0%
same,Potency,Mus musculus [2],84%
same,Potency,Mus musculus [7],0%
same,Systemic effect,Mus musculus [8],0% and 6%
same,Potency,Mus musculus [9],53%
same,Skin thickness,Mus musculus [10],16.5
same,Potency,Mus musculus [11],71%
same,Systemic effect,Mus musculus [12],5%
same,Potency,Mus musculus [13],0%
same,ED100,Mus musculus [14],400 µg
CCC(=O)OCC(=O)[C@@]1(OC(=O)CC)[C@@H](C)C[C@H]2C3CCC4=CC(=O)C=C[C@]4(C)[C@@]3(Br)[C@@H](O)[C@@H](OC(=O)CC)[C@@]21C (stereo partly drawn),Potency,Mus musculus [1],0%
same,Potency,Mus musculus [3],36%
same,Systemic effect,Mus musculus [5],2%
same,Potency,Mus musculus [6],0%
same,Potency,Mus musculus [2],96%
same,Potency,Mus musculus [7],0%
same,Systemic effect,Mus musculus [8],2% and 0%
same,Potency,Mus musculus [9],45%
same,Potency,Mus musculus [11],70%
same,Systemic effect,Mus musculus [12],6%
same,Potency,Mus musculus [13],0%
same,ED100,Mus musculus [14],325 µg
CCC(=O)OCC(=O)[C@@]1(OC(=O)CC)[C@@H](C)C[C@H]2C3CCC4=CC(=O)C=C[C@]4(C)[C@@]3(Br)[C@@H](O)[C@@H](OC(=O)c3ccco3)[C@@]21C (stereo partly drawn),Potency,Mus musculus [1],0%
same,Potency,Mus musculus [2],69%
CCC(=O)OCC(=O)[C@@]1(OC(=O)CC)[C@@H](C)C[C@H]2C3CCC4=CC(=O)C=C[C@]4(C)[C@@]3(Br)[C@@H](O)[C@@H](OC(=O)c3ccccc3)[C@@]21C (stereo partly drawn),Potency,Mus musculus [1],0%
same,Potency,Mus musculus [2],84%
CCC(=O)OCC(=O)[C@@]1(OC(=O)CC)[C@@H](C)C[C@H]2C3CCC4=CC(=O)C=C[C@]4(C)[C@@]3(Cl)[C@@H](O)[C@@H](O)[C@@]21C (stereo partly drawn),Systemic effect,Mus musculus [15],4% and 2%
same,Potency,Mus musculus [16],5%
same,Potency,Mus musculus [17],0%
same,Skin thickness,Mus musculus [18],13.92
same,Potency,Mus musculus [19],41%
same,Potency,Mus musculus [20],67%
same,Potency,Mus musculus [9],81%
same,Systemic effect,Mus musculus [21],0% and 13%
same,Systemic effect,Mus musculus [12],5% and 14%
same,Potency,Mus musculus [13],21%
same,ED100,Mus musculus [14],160 µg
same,Potency,Mus musculus [22],15.7%
CCC(=O)OCC(=O)[C@@]1(OC(=O)CC)[C@@H](C)C[C@H]2C3CCC4=CC(=O)C=C[C@]4(C)[C@@]3(Br)[C@@H](O)[C@@H](O)[C@@]21C (stereo partly drawn),Potency,Mus musculus [1],22%
same,Potency,Mus musculus [3],57%
same,Potency,Mus musculus [2],99%
same,Potency,Mus musculus [7],17%
same,Systemic effect,Mus musculus [8],7% and 15%
same,Potency,Mus musculus [9],86%
same,Systemic effect,Mus musculus [23],7% and 12%
same,Potency,Mus musculus [24],16%
same,Potency,Mus musculus [11],91%
same,Systemic effect,Mus musculus [12],0% and 14%
same,Systemic effect,Mus musculus [25],7% and 15%
same,Potency,Mus musculus [13],17%
same,ED100,Mus musculus [14],325 µg
CCC(=O)OCC(=O)[C@@]1(OC(=O)CC)[C@@H](C)C[C@H]2C3CCC4=CC(=O)C=C[C@]4(C)[C@@]3(F)[C@@H](O)[C@@H](OC(=O)CC)[C@@]21C (stereo partly drawn),Systemic effect,Mus musculus [15],0%
same,Potency,Mus musculus [16],0%
same,Potency,Mus musculus [7],0%
same,Potency,Mus musculus [17],0%
same,Potency,Mus musculus [19],21%
same,Systemic effect,Mus musculus [26],1% and 6%
same,Potency,Mus musculus [20],50%
same,Potency,Mus musculus [9],69%
same,Potency,Mus musculus [11],77%
same,Systemic effect,Mus musculus [12],4% and 0%
same,Potency,Mus musculus [13],0%
same,ED100,Mus musculus [14],400 µg
CCC(=O)OCC(=O)[C@@]1(OC(=O)CC)[C@@H](C)C[C@H]2C3CCC4=CC(=O)C=C[C@]4(C)[C@@]3(Br)[C@@H](O)[C@@H](OC(=O)CC(C)C)[C@@]21C (stereo partly drawn),Potency,Mus musculus [1],0%
same,Potency,Mus musculus [2],54%
CCC(=O)OCC(=O)[C@@]1(OC(=O)CC)[C@@H](C)C[C@H]2C3CCC4=CC(=O)C=C[C@]4(C)[C@@]3(F)[C@@H](O)[C@@H](O)[C@@]21C (stereo partly drawn),Systemic effect,Mus musculus [15],9% and 1%
same,Potency,Mus musculus [16],11%
same,Potency,Mus musculus [17],7%
same,Potency,Mus musculus [19],46%
same,Potency,Mus musculus [20],60%
same,Potency,Mus musculus [9],82%
same,Systemic effect,Mus musculus [21],13% and 10%
same,Systemic effect,Mus musculus [12],21% and 30%
same,Potency,Mus musculus [13],19%
same,ED100,Mus musculus [14],140 µg
CCC(=O)OCC(=O)[C@@]1(OC(=O)CC)[C@@H](C)C[C@H]2[C@@H]3CCC4=CC(=O)C=C[C@]4(C)[C@@]3(Cl)[C@@H](O)C[C@@]21C [BECLOMETHASONE DIPROPIONATE],Skin thickness,Mus musculus [27],8.12
same,Systemic effect,Mus musculus [28],67% and 36%
same,Potency,Mus musculus [29],78%
same,Potency,Mus musculus [30],52%
same,Systemic effect,Mus musculus [31],52% and 32%
same,Potency,Mus musculus [32],40%
same,Potency,Mus musculus [33],60%
same,ED100,Mus musculus [14],110 µg
same,Potency,Mus musculus [34],93%
same,Potency,Mus musculus [35],51%
same,Potency,Mus musculus [36],12%
CCC(=O)OCC(=O)[C@@]1(OC(=O)CC)[C@@H](C)C[C@H]2[C@@H]3CCC4=CC(=O)C=C[C@]4(C)[C@@]3(F)[C@@H](O)C[C@@]21C [BETAMETHASONE DIPROPIONATE],Skin thickness,Mus musculus [37],9.39
same,Potency,Mus musculus [29],76%
same,Potency,Mus musculus [30],72%
same,Systemic effect,Mus musculus [38],87% and 37%
same,Potency,Mus musculus [32],30%
same,Potency,Mus musculus [33],59%
same,Systemic effect,Mus musculus [39],30% and 12%
same,ED100,Mus musculus [14],110 µg
same,Potency,Mus musculus [34],93%
same,Potency,Mus musculus [35],43%
same,Potency,Mus musculus [36],27%
